Results: ChEMBL document CHEMBL1121694, “2-(Aminomethyl)phenols, a new class of saluretic agents. 3. Effects of functional group reorientation and modification” (1981)

What was measured:
Canis familiaris [1] = experiment: Compound was tested for the saluretic property in dogs after intravenous administration of 5 mg/kg; 600-799 micro equivalents of Na+ excreted per minute; format: functional, Canis lupus familiaris
In short: (§1)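 Each dog score comes from one animal (body weight 15.2-21 kg) given the dose as a single stat administration. The standard dose is 5 mg/kg unless another is designated. Protocol and scoring system are referenced to earlier work.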

Rattus norvegicus = experiment: Evaluated for the saluretic property in rats after oral administration; score represents micro equivalents of Na+ excreted at a given mg/kg dose; format: functional
In short: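 The score is the geometric mean of three animals per cage, with three cages per dose. Protocol and scoring system are referenced to earlier work.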

Canis familiaris [2] = experiment: Tested for the saluretic property in dogs after intravenous administration of 5 mg/kg; 0-99 micro equivalents of Na+ excreted per minute; format: functional, Canis lupus familiaris; in short: as §1
Canis familiaris [3] = experiment: Compound was tested for the saluretic property in dogs after intravenous administration of 5 mg/kg; 100-249 micro equivalents of Na+ excreted per minute; format: functional, Canis lupus familiaris
Canis familiaris [4] = experiment: Compound was tested for the saluretic property in dogs after intravenous administration of 5 mg/kg; activity above 5 mg/kg; format: functional, organism-based; conditions: Canis lupus familiaris; in short: as §1
Canis familiaris [5] = experiment: Compound was evaluated for the saluretic property in dog after iv administration; score represents micro equivalents of Na+ excreted at a given mg/kg dose; format: functional, Canis lupus familiaris; in short: as §1
Canis familiaris [6] = experiment: Compound was tested for the saluretic property in dogs after intravenous administration of 1 mg/kg; >900 micro equivalents of Na+ excreted per minute; format: functional, Canis lupus familiaris; in short: as §1
Canis familiaris [7] = experiment: Compound was tested for the saluretic property in dogs after intravenous administration of 5 mg/kg; >900 micro equivalents of Na+ excreted per minute; format: functional, Canis lupus familiaris; in short: as §1
Canis familiaris [8] = experiment: Compound was tested for the saluretic property in dogs after intravenous administration of 10 mg/kg; format: functional, Canis lupus familiaris; in short: as §1
Canis familiaris [9] = experiment: Compound was tested for the saluretic property in dogs after intravenous administration of 5 mg/kg; 800-899 micro equivalents of Na+ excreted at a given mg/kg dose; format: functional, Canis lupus familiaris; in short: as §1

CC(C)(C)c1cc(I)c(O)c(CN)c1.Cl
Score (Canis familiaris [1]): 4 | Score (Rattus norvegicus): 6

O=Cc1c(O)c(Cl)cc(Cl)c1Cl
Score (Canis familiaris [2]): 0 | Score (Rattus norvegicus): 0

NS(=O)(=O)c1cc2c(cc1Cl)NCNS2(=O)=O [HYDROCHLOROTHIAZIDE]
Score (Canis familiaris [3]): 1 | Score (Rattus norvegicus): 2

NCc1cc(Cl)cc(Cl)c1O
Score (Rattus norvegicus): 2 | Score (Canis familiaris [4]): activity above 5 mg/kg

Cl.NCCc1c(O)c(Cl)cc(Cl)c1Cl
Score (Canis familiaris [3]): 1 | Score (Rattus norvegicus): 1

Cl.NCc1c(N)c(Cl)cc(Cl)c1Cl
Score (Canis familiaris [2]): 0

CC(C)(C)c1cc(Cl)c(O)c(CCCN)c1
Score (Canis familiaris [5]): 0

COc1c(Cl)c(O)c(C(=O)O)c(OC)c1Cl
Score (Canis familiaris [2]): 0 | Score (Rattus norvegicus): 0

NS(=O)(=O)c1c(O)c(Cl)cc(Cl)c1Cl
Score (Rattus norvegicus): 0

OCc1c(O)c(Cl)cc(Cl)c1Cl
Score (Canis familiaris [2]): 0 | Score (Rattus norvegicus): 0

Cl.NCC(O)c1c(O)c(Cl)cc(Cl)c1Cl (centres undefined)
Score (Canis familiaris [3]): 1 | Score (Rattus norvegicus): 0

Nc1c(O)c(Cl)cc(Cl)c1Cl
Score (Rattus norvegicus): 0

O=C(O)c1c(O)c(Cl)cc(Cl)c1Cl
Score (Rattus norvegicus): 0

NS(=O)(=O)c1cc(C(=O)O)c(NCc2ccco2)cc1Cl [FUROSEMIDE]
Score (Canis familiaris [6]): 6 | Score (Rattus norvegicus): 3

COc1c(Cl)c(O)c(CN)c(OC)c1Cl.Cl
Score (Canis familiaris [7]): 6 | Score (Rattus norvegicus): 5

NCc1c(Cl)cc(Cl)c(O)c1Cl
Score (Canis familiaris [8]): 0 | Score (Rattus norvegicus): 0

CC(C)(C)c1cc(Cl)c(O)c(CN)c1.Cl
Score (Canis familiaris [7]): 6 | Score (Rattus norvegicus): 6

CC(C)(C)c1cc(I)c(O)c(C(=O)O)c1
Score (Canis familiaris [3]): 1 | Score (Rattus norvegicus): 0

Cl.NCc1cc(Cl)c(O)c(Cl)c1Cl
Score (Canis familiaris [2]): 0 | Score (Rattus norvegicus): 0

COc1c(Cl)c(O)c(C=O)c(OC)c1Cl
Score (Canis familiaris [2]): 0 | Score (Rattus norvegicus): 0

Cl.NCc1cc(Cl)cc(Cl)c1
Score (Canis familiaris [2]): 0 | Score (Rattus norvegicus): 0

Cl.NCc1c(O)c(Cl)cc(Cl)c1Cl
Score (Canis familiaris [9]): 5 | Score (Rattus norvegicus): 3
